Measured values from PubChem BioAssay AID588478 (ICCB-Longwood Screening Facility, Harvard Medical School, 2011).
Among all 330,000 compounds or so, about 1,100 (0.33%) were called active.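 The calls were made as follows: active = mean inhibition over replicate wells above about 20% (limit read from the data); inactive = the rest.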 What follows is part of a selection rich in actives, with near analogues and random picks from the rest.

The compounds below were run against Ubiquitin carboxyl-terminal hydrolase isozyme L5 (Homo sapiens) (UniProt Q9Y5K5) (assay: proteasome-bound UCH37 DUB activity blockers – biochemical, Ub-AMC cleavage, fluorescence, primary screen (AID 588478;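 also: 0% = compound-free wells with enzyme and 100% = wells lacking proteasome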)). Conditions: purified proteasome/UCH37, Ub-AMC cleavage fluorescence; hits give high values; concentration not given here.
Chain of Ubiquitin carboxyl-terminal hydrolase isozyme L5 (Homo sapiens) (Q9Y5K5 whole entry, looked up): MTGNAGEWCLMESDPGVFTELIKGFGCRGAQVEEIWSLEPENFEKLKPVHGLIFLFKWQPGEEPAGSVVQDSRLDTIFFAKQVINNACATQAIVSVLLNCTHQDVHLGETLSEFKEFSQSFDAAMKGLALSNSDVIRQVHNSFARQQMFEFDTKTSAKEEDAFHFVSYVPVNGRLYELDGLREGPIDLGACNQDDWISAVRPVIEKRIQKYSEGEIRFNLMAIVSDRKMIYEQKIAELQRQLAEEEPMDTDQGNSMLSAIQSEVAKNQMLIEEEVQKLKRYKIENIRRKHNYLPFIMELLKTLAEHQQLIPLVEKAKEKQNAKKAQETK
How it was run: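 system = Proteasome-associated human UCH37 deubiquitinase | amount = 0.15 nM proteasome as dispensed | medium = pH 7.4 Tris-HCl (50 mM) with ovalbumin, ATP-MgCl2, DTT | incubation = 30 min preincubation with enzyme, 25 min cleavage at room temperature | detection = AMC fluorescence 355/460 nm | read-out basis = percent inhibition | controls = no-proteasome and no-compound wells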
`COc1ccc(C(C)=NNc2ccc(C(=O)O)cc2)cc1OC` was tested, and the inhibition was 12.1% (inactive). In the case of `CN(C)c1ccc(C=NNC(=O)c2nonc2N)cc1[N+](=O)[O-]`, the inhibition is reported as 20.3% (active). `CCN(CC)CCCC(C)n1c2nc(=O)[nH]c(=O)c-2nc2cc(Cl)ccc21` (configuration not stated) was tested, and the inhibition was 76% (active). `COC(=O)NN=C(C)c1cccs1` was tested, and the inhibition was 2.45% (inactive). `CCN(CC)C(=O)N(CC)Cc1ccccc1` was tested, and the inhibition was -0.131% (inactive). For `N#Cc1ccc(OCC(=O)NN=C2CC(c3ccccc3)Oc3ccccc32)cc1` (configuration not stated), the inhibition was 6.87% (inactive). For `COc1ccccc1Oc1ccc(N/C=C2/CCCC2=O)cc1`, the inhibition was 3.61% (inactive). With `Cc1cnc(NC(=O)c2ccccn2)s1` the inhibition was 2.76% (inactive). In the case of `Cc1[nH]c2ccccc2c1C=NNC(=O)CCC(=O)NCc1ccccc1`, the inhibition is reported as 2.82% (inactive). `Cc1cc(=O)n2nc(N3CCC(C(=O)Nc4c(F)c(F)c(F)c(F)c4F)CC3)sc2n1` was tested, and the inhibition was -5.44% (inactive). `CNC(=O)C(C#N)=c1sc(=CC(=O)OC)c(=O)n1-c1ccccc1` was tested, and the inhibition was 3.97% (inactive). For `COc1cc(NS(=O)(=O)c2ccc(NC(=O)c3ccc([N+](=O)[O-])cc3)cc2)ncn1`, the inhibition was 4.65% (inactive). In the case of `N#CC(=C(O)CCl)c1nnc2n1CCCCC2`, the inhibition is reported as 31.4% (active). With `C/C(C=NNC(=O)c1ccc2nc[nH]c2c1)=C/c1ccccc1` the inhibition was 5.71% (inactive). In the case of `Cc1cc(=O)n2nc(N3CCCC(C(=O)NCCC4=CCCCC4)C3)sc2n1` (configuration not stated), the inhibition is reported as 4.22% (inactive). `COc1ccc(NC(=O)ON=Cc2ccccc2)cc1` was tested, and the inhibition was 2.45% (inactive). `Cc1cc(C(=O)NN=C2CC(=O)CC(C)(C)C2)c2ccccc2n1` was tested, and the inhibition was 6.67% (inactive). `COc1ccc(S(=O)(=O)/N=C2\C=C(NS(=O)(=O)c3ccccc3)C(=O)c3ccccc32)cc1` was tested, and the inhibition was 39.6% (active). `COc1ccc(C(=O)COC(=O)c2ccc([N+](=O)[O-])s2)cc1OC` was tested, and the inhibition was 4.79% (inactive). For `O=C(c1ccc2c(c1)OCO2)N1CCN(C(=O)c2ccco2)CC1`, the inhibition was 0.962% (inactive). In the case of `O=C(Cc1cccs1)NN=Cc1ccc(O)cc1`, the inhibition is reported as 1.44% (inactive). `CC(C)(C)n1c(=O)[nH]c2c(c1=O)CCC2` was tested, and the inhibition was -4.38% (inactive). `Cc1cccc(C=NNC(=O)Cn2nccc2C)n1` was tested, and the inhibition was -0.386% (inactive). `CC(=O)NC(=S)Nc1ccc(NC(=S)NC(=O)c2ccc([N+](=O)[O-])cc2)cc1` was tested, and the inhibition was 5.88% (inactive). For `COc1cccc(C=NNc2cc(-n3nc(C)cc3-c3ccccc3)ncn2)c1O`, the inhibition was 3.24% (inactive). In the case of `COc1cc(C(C(=O)NC2CCCC2)N(C(=O)c2ccco2)c2ccccc2C(C)=O)cc(OC)c1OC` (configuration not stated), the inhibition is reported as 4.15% (inactive). For `O=C1c2ccccc2NC(c2ccco2)N1N=Cc1ccco1` (configuration not stated), the inhibition was -3.31% (inactive). With `Cc1cc(C)n(C(=O)C(C#N)=NNc2cc(Cl)cc(Cl)c2)n1` the inhibition was 7.62% (inactive). In the case of `CC(=NNC(=O)Cc1c(Cl)cccc1Cl)c1cccnc1`, the inhibition is reported as 4.49% (inactive). For `COc1cc(C=NNS(=O)(=O)c2ccc(C)cc2)ccc1OCc1ccc(C(=O)O)cc1`, the inhibition was 3.97% (inactive). In the case of `CCNC(=S)N=C(N)Nc1nc(C)c2cc(C)ccc2n1`, the inhibition is reported as 6.4% (inactive). `C(=Nn1cnnc1)c1ccc(OCc2cccc3ccccc23)cc1` was tested, and the inhibition was 2.25% (inactive). `O=C(NN=Cc1ccc(O)cc1)c1csc2ccccc12` was tested, and the inhibition was 3.7% (inactive). For `COC(=O)c1ccc(C=NOCC(=O)NC2CCCCCCC2)cc1`, the inhibition was 0.759% (inactive). `COc1cccc(C2/C(=C(/O)c3ccc(F)cc3)C(=O)C(=O)N2CCN(C)C)c1` (configuration not stated) was tested, and the inhibition was 26.3% (active). For `CC1CCCN(C(=O)c2ccc3c(c2)C(=O)N(CCC2=CCCCC2)C3=O)C1` (configuration not stated), the inhibition was 39.5% (active). With `CCOC(=O)c1cccc(NC(=O)CCOc2ccccc2)c1` the inhibition was 0.512% (inactive). With `COC(=O)c1nn(-c2ccccc2)c(Sc2ccc(Cl)cc2)c1C=NO` the inhibition was -1.82% (inactive). With `O=C1c2ccccc2NC(c2ccc(-c3cccc(Cl)c3)o2)N1O` (configuration not stated) the inhibition was -14.2% (inactive). For `CON=CCc1oc(=O)c(NC(=O)c2ccccc2)cc1C(=O)OC`, the inhibition was 1.47% (inactive). With `Cn1nnnc1SCC(=O)N1CCN(C(c2ccccc2)c2ccccc2)CC1` the inhibition was 2.55% (inactive). `O=C(NC1CCCC1)C(c1ccc(N2CCOCC2)cc1)N(C(=O)c1ccco1)c1ccccc1F` (configuration not stated) was tested, and the inhibition was 38.4% (active). In the case of `COCc1c(C)cc(C)c(C=NO)c1C`, the inhibition is reported as 3.47% (inactive). For `Oc1ccc(N=Nc2nccs2)c(O)c1`, the inhibition was 24.4% (active). For `COc1ccc(C(=O)NCC(=O)NN=Cc2cn[nH]c2-c2ccccc2)cc1`, the inhibition was 1.68% (inactive). In the case of `COC(=O)Cc1cc(=O)[nH]c(N=C(N)Nc2ccc(C)cc2C)n1`, the inhibition is reported as -0.633% (inactive). For `COc1ccc(C(C)=NNC(=O)CN(c2ccc(OC)cc2)S(=O)(=O)c2ccccc2)cc1`, the inhibition was 3.13% (inactive). For `O=C1/C(=C\Nc2ccccc2)CCN1c1ncccn1`, the inhibition was 21% (active). For `C=C1CC(C(=O)NN=Cc2ccccc2)C1`, the inhibition was 1.24% (inactive). `O=[N+]([O-])c1ccc2c(c1)Nc1nc3ccccc3nc1N2` was tested, and the inhibition was 0.978% (inactive). With `C(=NNc1nc(-c2ccccc2)cs1)c1cccs1` the inhibition was -0.256% (inactive). In the case of `O=C(CC1OC(=O)c2ccccc21)NC1CCCCC1` (configuration not stated), the inhibition is reported as 26% (active). For `CCSc1nc(C)nc2c1oc1ccccc12`, the inhibition was 22.4% (active). `Cc1ccc(Cn2nnc3c(=O)[nH]c(C4CCN(S(=O)(=O)/C=C/c5ccccc5)CC4)nc32)cc1` was tested, and the inhibition was 0.769% (inactive). In the case of `C[n+]1cn(N=Cc2ccccc2)c2ccccc21`, the inhibition is reported as 0.369% (inactive). For `CC(C)COc1ccc(C(=O)OCC(=O)NCCC2=CCCCC2)cc1`, the inhibition was 1.87% (inactive). For `Cc1nn(-c2ccccc2)c(C)c1C=NNC(=O)c1cccs1`, the inhibition was 2.82% (inactive). With `O=C1C(Cl)=C(Oc2ccccc2)C(=O)c2ccccc21` the inhibition was 73.8% (active). For `Oc1ccc(C=NNC(=S)Nc2cccnc2)c(O)c1O`, the inhibition was 22.7% (active). With `O=C1C(Cl)=C(N2CCOCC2)C(=O)N1c1ccccc1` the inhibition was 3.48% (inactive). In the case of `COc1ccc2c(c1)c(C(=O)NN=Cc1ccc(Br)cc1)c(C)n2C`, the inhibition is reported as 2.61% (inactive). For `CCCCCCC(=O)NN=CCc1ccccc1`, the inhibition was 0.89% (inactive). For `Cc1nnsc1C(=O)NN=Cc1ccccc1Cl`, the inhibition was 2.87% (inactive). In the case of `Oc1ccc(C=NNC2=NCCCCC2)c(O)c1`, the inhibition is reported as -24.8% (inactive). `CC(=NNC(=O)c1cccc(NN=C(C)c2ccco2)c1)c1ccco1` was tested, and the inhibition was 1.7% (inactive). `CC(C)CC[n+]1ccn(C2=C([O-])c3ccccc3C(=O)/C2=N\S(=O)(=O)c2ccccc2)c1` was tested, and the inhibition was 32.4% (active). For `CCC(=O)Nc1ccc(C(=O)N2CCN(C(=O)c3ccco3)CC2)cc1`, the inhibition was 31.4% (active). For `O=c1c(=Cc2ccco2)sc2nc(-c3ccccc3Br)nn12`, the inhibition was 4.51% (inactive). With `C(=NNc1nc(N2CCOCC2)nc(N2CCOCC2)n1)c1cccnc1` the inhibition was 2.78% (inactive). `CCN1C[C@@H]2[C@@H]3C(=O)N(Cc4ccccc4)C(=O)[C@@H]3[C@](C)(C1=O)N2C(=O)c1ccc(C(C)(C)C)cc1` was tested, and the inhibition was 28.4% (active). `Nc1nnnn1CC(=O)NN=Cc1cc([N+](=O)[O-])ccc1Cl` was tested, and the inhibition was 4.32% (inactive). With `N#Cc1c2c(c(-c3ccccc3)[nH]c1=O)CCCC2` the inhibition was -49.7% (inactive). In the case of `Oc1ccc(C=NNc2cccc3cccnc23)c(O)c1`, the inhibition is reported as 1.33% (inactive). In the case of `CC(=N/N=C1/NC(=O)C(CC(=O)NCc2ccccc2)S1)C(C)C` (configuration not stated), the inhibition is reported as 3.63% (inactive). In the case of `CC(C)N(C(=O)CSc1nc(COc2ccccc2)nc2ccccc12)C(C)C`, the inhibition is reported as 2.03% (inactive). For `COc1ccccc1N1CCN(N=C/C=C\c2ccccc2[N+](=O)[O-])CC1`, the inhibition was 7.46% (inactive). With `CSc1cc(C=NO)c(SC)s1` the inhibition was 3.15% (inactive). In the case of `CCOC(=O)N1CCN(C(=O)Cc2ccc(-n3c(=S)[nH]c4ccccc4c3=O)cc2)CC1`, the inhibition is reported as 2.68% (inactive). With `COc1cc(NC(=O)COC(=O)c2ccc([N+](=O)[O-])s2)cc(OC)c1OC` the inhibition was 70.6% (active). `COc1ccc(CC(=O)Nc2cccc(C(C)=NNC(=O)c3cccc([N+](=O)[O-])c3)c2)cc1` was tested, and the inhibition was 2.24% (inactive). In the case of `CN(C)/C=C(\C#N)C(=O)NN=Cc1ccccc1`, the inhibition is reported as 6.55% (inactive). With `CC(C)(C)NN=Cc1cc(Cl)cc([N+](=O)[O-])c1O` the inhibition was 6.29% (inactive). `Cc1ccc(Nc2cc(C)nc3c(C)ccc([N+](=O)[O-])c23)cc1` was tested, and the inhibition was 42.3% (active). `CCN1C[C@@H]2[C@@H]3C(=O)N(C)C(=O)[C@@H]3[C@](C)(C1=O)N2C(=O)c1ccccc1` was tested, and the inhibition was 1.29% (inactive). For `CC(C)(C)c1ccc(C=NNC(=S)Nc2cccnc2)cc1`, the inhibition was 2.4% (inactive). In the case of `Cc1cc(C)c[n+](-c2[nH]c(=O)sc2C=NNC([S-])=Nc2ccccc2)c1`, the inhibition is reported as 23% (active). `N#C/C(=C\c1ccc(O)c(O)c1)C(=O)NCc1ccccc1` was tested, and the inhibition was 4.82% (inactive). With `O=C(NN=Cc1cccs1)c1cc(-c2ccc(Cl)s2)[nH]n1` the inhibition was 4.08% (inactive). With `CC(C)NC(=O)CC(=O)NN=Cc1ccccc1F` the inhibition was 4.78% (inactive). For `Cc1ccc(S(=O)(=O)/N=S(\C)C(C)C)cc1` (configuration not stated), the inhibition was 0.621% (inactive). With `CC(C)[C@H](NC(=O)OCc1ccccc1)C(=O)OCc1ccccc1` the inhibition was 0.329% (inactive). For `Cc1ccc(-c2csc(N3CCN(c4cc5c(cc4Cl)nc(-c4ccncc4)n5CCOCCO)CC3)n2)cc1`, the inhibition was -1.15% (inactive). In the case of `CCOC(=O)N1CCN(C(=O)CNC(=O)Cc2ccc(Cl)cc2)CC1`, the inhibition is reported as 33.3% (active). `CC(=O)n1cc(C=NNC(=O)c2ccc(Cl)cc2)c2ccccc21` was tested, and the inhibition was 2.16% (inactive). With `O=C(Cc1ccccc1)NNC(=O)C1CCN(c2ncccn2)CC1` the inhibition was -5.78% (inactive). `CC(=NNC(=O)Cc1c[nH]c2ccccc12)c1ccc2ccccc2c1` was tested, and the inhibition was -2.68% (inactive). In the case of `Nc1nnnn1N=Cc1cc(Cl)ccc1O`, the inhibition is reported as -10.7% (inactive).
